The test concerns the target T1, Signal transducer and activator of transcription 1-alpha/beta (Homo sapiens, UniProt P42224).
T1 sequence (P42224 whole entry): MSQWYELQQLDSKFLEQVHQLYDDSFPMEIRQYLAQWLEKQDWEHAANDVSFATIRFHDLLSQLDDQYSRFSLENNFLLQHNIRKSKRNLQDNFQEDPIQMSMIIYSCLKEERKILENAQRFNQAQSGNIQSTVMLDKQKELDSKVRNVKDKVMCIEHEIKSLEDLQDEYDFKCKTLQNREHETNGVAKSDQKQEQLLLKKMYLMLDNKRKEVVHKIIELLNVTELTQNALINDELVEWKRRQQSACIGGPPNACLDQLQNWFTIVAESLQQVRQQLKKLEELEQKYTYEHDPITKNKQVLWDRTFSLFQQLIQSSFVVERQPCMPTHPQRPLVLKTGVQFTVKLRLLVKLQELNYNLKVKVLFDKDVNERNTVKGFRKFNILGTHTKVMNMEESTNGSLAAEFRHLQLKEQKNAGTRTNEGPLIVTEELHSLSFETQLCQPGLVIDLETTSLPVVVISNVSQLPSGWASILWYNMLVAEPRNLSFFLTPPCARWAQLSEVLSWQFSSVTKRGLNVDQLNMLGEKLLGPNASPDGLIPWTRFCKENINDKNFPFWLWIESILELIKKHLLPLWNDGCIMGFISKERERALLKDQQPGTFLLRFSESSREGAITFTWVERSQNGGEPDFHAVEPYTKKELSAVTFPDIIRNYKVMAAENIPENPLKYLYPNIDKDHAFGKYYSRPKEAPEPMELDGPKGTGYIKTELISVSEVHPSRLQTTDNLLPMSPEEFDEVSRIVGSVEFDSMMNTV
Put plainly: Inhibition of IFN-gamma-induced STAT1 transcriptional activity in human HepG2 cells by luciferase reporter gene assay. In a few lines:
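STAT1-dependent luciferase reporter assay in HepG2 cells with IFN-γ stimulation; mean ± SD of at least three independent experiments.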

As usually defined, the IC50 is the concentration that inhibits the measured activity by half. A lower IC50 goes with higher potency.

On to `CCCC(C)Oc1ccc(C(=O)Nc2ccc3nc(SCC(=O)N[C@@H](C)c4ccccc4)sc3c2)c(OC)c1C` (some centres not stated), for which the IC50 stood at 0.35 µM.
The value for `CCCC(C)Oc1ccc(C(=O)Nc2ccc3nc(SCC(=O)N[C@@H](C)c4ccc(OC)cc4)sc3c2)c(OC)c1C` (some centres not stated) was 0.32 µM.

These data come from BindingDB's records for doi:10.1016/j.ejmech.2021.113333 (Fudan University, 2021).
